Results reported in ChEMBL document CHEMBL3259678 (ACS Med Chem Lett, 2014).
Calls of active or inactive are those of the source. The rule behind the calls is not given here.

Columns and labels:
[1] = target: T1, Proteasome subunit beta type-8 (Homo sapiens) (UniProt P28062); assay: Ratio of Kinact to Ki for immunoproteasome-20S subunit beta5i in human PBMC using suc-LLVY-AMC as substrate measured for 120 mins by fluorescence analysis
T1 sequence (whole entry): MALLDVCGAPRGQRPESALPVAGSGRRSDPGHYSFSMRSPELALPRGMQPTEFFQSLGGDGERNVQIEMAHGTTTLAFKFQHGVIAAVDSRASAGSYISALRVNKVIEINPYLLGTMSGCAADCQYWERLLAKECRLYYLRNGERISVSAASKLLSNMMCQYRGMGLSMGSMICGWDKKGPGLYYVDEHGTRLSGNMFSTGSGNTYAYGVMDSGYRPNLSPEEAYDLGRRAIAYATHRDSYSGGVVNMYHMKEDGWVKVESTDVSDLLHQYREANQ
In short: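 Progress curves of hu i-20S suc-LLVY-AMC hydrolysis recorded at several inhibitor concentrations. kobs for each curve fitted to equation I. kobs plotted against inhibitor concentration and fitted hyperbolically (two-step mechanism) to give kinact/KI.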

Homo sapiens [2] = species: Homo sapiens; assay: Inhibition of constitutive proteasome 20S subunit beta5c in human RBC assessed as substrate hydrolysis using suc-LLVY-AMC as substrate measured for 120 mins by fluorescence analysis
Homo sapiens [3] = species: Homo sapiens; assay: Ratio of Kinact/Ki for immunoproteasome-20S subunit beta5i in human PBMC to Kinact/Ki for constitutive proteasome 20S subunit beta5c in human RBC
[4] = target: T1, Proteasome subunit beta type-8 (Homo sapiens); assay: (§1) Inhibition of immunoproteasome-20S subunit beta5i in human PBMC assessed as substrate hydrolysis using suc-LLVY-AMC as substrate measured for 120 mins by fluorescence analysis
[5] = target: T2, Proteasome subunit beta type-8 (Homo sapiens, UniProt P28062); assay: as §1
T2 sequence (P28062 whole entry): T1 sequence (whole entry)

[6] = target: T1, Proteasome subunit beta type-8 (Homo sapiens); assay: Inhibition of immunoproteasome-20S subunit beta5i in human PBMC assessed as substrate hydrolysis using suc-LLVY-AMC as substrate by fluorescence analysis; settings: TDE = time-dependent effect
In short: (§2)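 Purified human i-20S preincubated with inhibitor for 15 min before suc-LLVY-AMC was added; inhibitor ranged from 9.8 nM to 100 μM. AMC fluorescence release read. IC50 from the concentration–response; where β2i/β1i inhibition exceeded 80% at 100 μM, IC50 was also determined.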

[7] = Half life of the compound in RPMI medium at 75 uM by UPLC/MS analysis; assay type: physicochemical
In short: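 Stability measured in tissue culture medium; reported as t1/2 in minutes.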

[8] = target: T1, Proteasome subunit beta type-8 (Homo sapiens); assay: Inhibition of immunoproteasome 20S subunit beta5i in human Karpas 1106p cell extract at 1 uM
In short: (§3)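 Cell-free extracts of Karpas 1106p cells incubated with inhibitor at various concentrations. β5i activity in the lysate then measured; reported as percent inhibition at each concentration.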

[9] = target: T1, Proteasome subunit beta type-8 (Homo sapiens); assay: Inhibition of immunoproteasome 20S subunit beta5i in human Karpas 1106p cell extract at 10 uM; in short: as §3
[10] = target: T1, Proteasome subunit beta type-8 (Homo sapiens); assay: Inhibition of immunoproteasome 20S subunit beta5i in human Karpas 1106p cell extract at 100 uM; in short: as §3
26S proteasome = assay: Inhibition of chymotrypsin-like activity of 26S proteasome in intact human Karpas 1106p cells assessed as substrate hydrolysis using Suc-LLVY-(D)-aminoluciferin as substrate after 3 hrs by cell-based Proteasome-Glo assay
In short: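 Intact Karpas 1106p cells, a human lymphoma line that expresses i-20S constitutively without IFN-γ or TNF-α stimulation. 26S proteasome activity read by cell-based Proteasome-Glo luminescence over a range of inhibitor concentrations. EC50 derived from the dose–response.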

[11] = target: T1, Proteasome subunit beta type-8 (Homo sapiens); assay: Inhibition of immunoproteasome 20S subunit beta5i in human Karpas 1106p cells assessed as accumulation of polyubiquitinylated proteins at 2.5 to 25 uM after 4 hrs by western blot analysis; assay type: cell-based
In short: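 Karpas 1106p cells treated with inhibitor at the indicated concentrations for 4 h at 37 °C. Polyubiquitinated proteins then detected by Western blot.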

[12] = target: T1, Proteasome subunit beta type-8 (Homo sapiens); settings: 1 nM
[13] = target: T1, Proteasome subunit beta type-8 (Homo sapiens); settings: 10 to 100 nM
[14] = target: T2, Proteasome subunit beta type-8; assay: Inhibition of immunoproteasome-20S subunit beta5i in human PBMC assessed as substrate hydrolysis using suc-LLVY-AMC as substrate preincubated for 15 mins prior to substrate challenge measured for 120 mins by fluorescence analysis; in short: as §2

Row | Compound | Ratio [1] [M⁻¹ s⁻¹] | Ratio (Homo sapiens [2]) [M⁻¹ s⁻¹] | Ratio (Homo sapiens [3]) | Kinact [4] [s⁻¹] | Ki [5] [nM] | inhibition [6] | half-life at 75 µM [7] [h] | inhibition [8] [%] | inhibition [9] [%] | inhibition [10] | EC50 (26S proteasome) [nM] | inhibition [11] | inhibition [12] [%] | inhibition [13] [%] | IC50 [14] [nM]
1 | CC(=O)N[C@H](Cc1ccccc1)C(=O)Nc1cccc(-c2nsc(=O)o2)c1 | 6.6 | 0.34 | 19 |  |  |  |  |  |  |  |  |  |  |  | 
2 | O=c1oc(-c2cc(O)c(O)c(O)c2)ns1 | 239 | 1.4 | 171 | 0.00042 | 1700 | tde |  |  |  |  |  |  |  |  | 
3 | CC(C)(C)OC(=O)Nc1ccc(-c2nsc(=O)o2)cc1 | 341 | 2.4 | 142 | 0.00037 | 1100 |  |  |  |  |  |  |  |  |  | 
4 | CC(=O)N[C@H](Cc1ccccc1)C(=O)Nc1ccc(-c2nsc(=O)o2)cc1 | 151 | 0.7 | 215 | 0.00053 | 3500 |  | 0.878 | 40 | 65 | Active | 15400 | Active |  |  | 
5 | CC(C)C[C@H](NC(=O)[C@H](Cc1ccccc1)NC(=O)c1cnccn1)B(O)O |  |  |  |  |  |  |  |  |  |  |  |  | 58 | 90 | 
6 | Cc1sc(-c2nsc(=O)o2)cc1[N+](=O)[O-] | 1010 | 10.1 | 100 | 0.00077 | 760 |  |  |  |  |  |  |  |  |  | 220
7 | O=c1oc(-c2ccccn2)ns1 | 129 | 0.2 | 645 | 0.00025 | 2000 |  |  |  |  |  |  |  |  |  | 
8 | CC(=O)N[C@@H](Cc1ccccc1)C(=O)Nc1ccc(-c2nsc(=O)o2)cc1 | 193 | 0.13 | 1490 | 0.0001 | 520 | tde |  |  |  |  |  |  |  |  | 
9 | O=c1oc(-c2cccc(CN3CCOCC3)c2)ns1 | 214 | 2.3 | 93 | 0.00026 | 1200 | tde |  |  |  |  |  |  |  |  | 
10 | O=c1oc(-c2ccccc2C(F)(F)F)ns1 | 187 | 1.6 | 117 | 0.00033 | 1800 | tde |  |  |  |  |  |  |  |  | 
11 | O=c1oc(-c2ccc(-c3ccccc3)cc2)ns1 | 1090 | 0.23 | 4750 | 0.00154 | 1400 |  |  |  |  |  |  |  |  |  | 
12 | [N-]=[N+]=Nc1ccc(-c2nsc(=O)o2)cc1 | 263 | 23.7 | 11 | 0.00092 | 3500 | tde |  |  |  |  |  |  |  |  | 

The remaining lines, values ahead:

Row | Ratio [1] [M⁻¹ s⁻¹] | Ratio (Homo sapiens [2]) [M⁻¹ s⁻¹] | Ratio (Homo sapiens [3]) | Kinact [4] [s⁻¹] | Ki [5] [nM] | inhibition [6] | half-life at 75 µM [7] [h] | inhibition [8] [%] | inhibition [9] [%] | inhibition [10] | EC50 (26S proteasome) [nM] | inhibition [11] | inhibition [12] [%] | inhibition [13] [%] | IC50 [14] [nM] | Compound
13 | 118 | 14.8 | 8 | 0.00093 | 7900 | tde |  |  |  |  |  |  |  |  |  | O=c1oc(-c2ccccc2)ns1
14 | 913 | 10.3 | 89 | 0.00038 | 420 | tde |  |  |  |  |  |  |  |  |  | O=c1oc(-c2cccc([N+](=O)[O-])c2)ns1
15 | 83 | 3.2 | 26 |  |  |  | 1.36 | 60 | > 90 | Active | 4200 | Active |  |  |  | CC(=O)Nc1cccc(-c2nsc(=O)o2)c1
16 | 168 | 0.4 | 420 | 0.001 | 6000 | tde |  |  |  |  |  |  |  |  |  | O=c1oc(-c2cccc(-c3ccccc3)c2)ns1
17 | 225 | 0.13 | 1730 | 0.00026 | 1100 | tde |  |  |  |  |  |  |  |  |  | O=c1oc(-c2ccc3[nH]ccc3c2)ns1
18 | 20 | 13.2 | 1.5 |  |  |  |  |  |  |  |  |  |  |  |  | O=c1oc(-c2cccc(F)c2)ns1
